From ChEMBL document CHEMBL5058577, “EUbOPEN Chemogenomics Library 2 (Multiplex)” (2022)

Test system: Fibroblast
Assay: Multiplex assay against human fibroblast
Type: toxicity, cell-based
Method in brief: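 Compound was added to live cells that had been stained at seeding with Hoechst33342, BioTracker Green Microtubule Cytoskeleton Dye, MitoTracker Red and Annexin V Alexa Fluor 680, and imaging followed on a CQ1 microscope at 37°C and 5% CO2. CellPathfinder machine-learning gating divided cells into Hoechst high-intensity objects or normal cells, normal cells into healthy, pyknosed or fragmented nuclei, and pyknosed cells into mitotic or apoptotic. Tubulin, mitochondrial-mass and membrane-permeability phenotypes are per cents of healthy-nucleus cells.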

[1] = 12 h, 1 µM, compound concentration 1 uM, replicate 1
[2] = 12 h, 1 µM, compound concentration 1 uM, replicate 2
[3] = 12 h, 10 µM, compound concentration 10 uM, replicate 1
[4] = 12 h, 10 µM, compound concentration 10 uM, replicate 2
[5] = 24 h, 1 µM, compound concentration 1 uM, replicate 1
[6] = 24 h, 1 µM, compound concentration 1 uM, replicate 2
[7] = 24 h, 10 µM, compound concentration 10 uM, replicate 1
[8] = 24 h, 10 µM, compound concentration 10 uM, replicate 2
[9] = 48 h, 1 µM, compound concentration 1 uM, replicate 1
[10] = 48 h, 1 µM, compound concentration 1 uM, replicate 2
[11] = 48 h, 10 µM, compound concentration 10 uM, replicate 1
[12] = 48 h, 10 µM, compound concentration 10 uM, replicate 2

SMILES: Br.CS(=O)(=O)Nc1c(O)ccc2c1CCCC2C1=NCCN1 (configuration not stated)
- Population Apoptotic (%) [1]: 17%
- Population Fragmented Nuclei (%) [1]: 9%
- Population Healthy Nuclei (%) [1]: 76%
- Population Hoechst High Intensity Objects (%) [1]: 1%
- Population Membrane Permeable-Phenotype (%) [1]: 0%
- Population Mitochondria Different-Phenotype (%) [1]: 5%
- Population Mitotic Cells (%) [1]: 82%
- Population Normal (%) [1]: 98%
- Population Pyknosed Nuclei (%) [1]: 14%
- Population Tubulin-Different-Phenotype (%) [1]: 20%
- Total Cell Count [1]: 167
- Population Apoptotic (%) [2]: 31%
- Population Fragmented Nuclei (%) [2]: 32%
- Population Healthy Nuclei (%) [2]: 47%
- Population Hoechst High Intensity Objects (%) [2]: 8%
- Population Membrane Permeable-Phenotype (%) [2]: 7%
- Population Mitochondria Different-Phenotype (%) [2]: 8%
- Population Mitotic Cells (%) [2]: 68%
- Population Normal (%) [2]: 91%
- Population Pyknosed Nuclei (%) [2]: 19%
- Population Tubulin-Different-Phenotype (%) [2]: 38%
- Total Cell Count [2]: 192
- Population Apoptotic (%) [3]: 38%
- Population Fragmented Nuclei (%) [3]: 20%
- Population Healthy Nuclei (%) [3]: 47%
- Population Hoechst High Intensity Objects (%) [3]: 6%
- Population Membrane Permeable-Phenotype (%) [3]: 1%
- Population Mitochondria Different-Phenotype (%) [3]: 7%
- Population Mitotic Cells (%) [3]: 61%
- Population Normal (%) [3]: 93%
- Population Pyknosed Nuclei (%) [3]: 31%
- Population Tubulin-Different-Phenotype (%) [3]: 21%
- Total Cell Count [3]: 148
- Population Apoptotic (%) [4]: 33%
- Population Fragmented Nuclei (%) [4]: 38%
- Population Healthy Nuclei (%) [4]: 45%
- Population Hoechst High Intensity Objects (%) [4]: 0%
- Population Membrane Permeable-Phenotype (%) [4]: 12%
- Population Mitochondria Different-Phenotype (%) [4]: 5%
- Population Mitotic Cells (%) [4]: 66%
- Population Normal (%) [4]: 99%
- Population Pyknosed Nuclei (%) [4]: 16%
- Population Tubulin-Different-Phenotype (%) [4]: 43%
- Total Cell Count [4]: 129
- Population Apoptotic (%) [5]: 56%
- Population Fragmented Nuclei (%) [5]: 12%
- Population Healthy Nuclei (%) [5]: 77%
- Population Hoechst High Intensity Objects (%) [5]: 1%
- Population Membrane Permeable-Phenotype (%) [5]: 0%
- Population Mitochondria Different-Phenotype (%) [5]: 3%
- Population Mitotic Cells (%) [5]: 43%
- Population Normal (%) [5]: 98%
- Population Pyknosed Nuclei (%) [5]: 10%
- Population Tubulin-Different-Phenotype (%) [5]: 16%
- Total Cell Count [5]: 159
- Population Apoptotic (%) [6]: 33%
- Population Fragmented Nuclei (%) [6]: 25%
- Population Healthy Nuclei (%) [6]: 60%
- Population Hoechst High Intensity Objects (%) [6]: 7%
- Population Membrane Permeable-Phenotype (%) [6]: 2%
- Population Mitochondria Different-Phenotype (%) [6]: 7%
- Population Mitotic Cells (%) [6]: 66%
- Population Normal (%) [6]: 92%
- Population Pyknosed Nuclei (%) [6]: 14%
- Population Tubulin-Different-Phenotype (%) [6]: 41%
- Total Cell Count [6]: 180
- Population Apoptotic (%) [7]: 48%
- Population Fragmented Nuclei (%) [7]: 16%
- Population Healthy Nuclei (%) [7]: 60%
- Population Hoechst High Intensity Objects (%) [7]: 3%
- Population Membrane Permeable-Phenotype (%) [7]: 0%
- Population Mitochondria Different-Phenotype (%) [7]: 2%
- Population Mitotic Cells (%) [7]: 51%
- Population Normal (%) [7]: 96%
- Population Pyknosed Nuclei (%) [7]: 23%
- Population Tubulin-Different-Phenotype (%) [7]: 24%
- Total Cell Count [7]: 148
- Population Apoptotic (%) [8]: 41%
- Population Fragmented Nuclei (%) [8]: 41%
- Population Healthy Nuclei (%) [8]: 44%
- Population Hoechst High Intensity Objects (%) [8]: 0%
- Population Membrane Permeable-Phenotype (%) [8]: 10%
- Population Mitochondria Different-Phenotype (%) [8]: 10%
- Population Mitotic Cells (%) [8]: 58%
- Population Normal (%) [8]: 99%
- Population Pyknosed Nuclei (%) [8]: 13%
- Population Tubulin-Different-Phenotype (%) [8]: 41%
- Total Cell Count [8]: 130
- Population Apoptotic (%) [9]: 57%
- Population Fragmented Nuclei (%) [9]: 14%
- Population Healthy Nuclei (%) [9]: 76%
- Population Hoechst High Intensity Objects (%) [9]: 4%
- Population Membrane Permeable-Phenotype (%) [9]: 4%
- Population Mitochondria Different-Phenotype (%) [9]: 3%
- Population Mitotic Cells (%) [9]: 42%
- Population Normal (%) [9]: 95%
- Population Pyknosed Nuclei (%) [9]: 8%
- Population Tubulin-Different-Phenotype (%) [9]: 24%
- Total Cell Count [9]: 167
- Population Apoptotic (%) [10]: 38%
- Population Fragmented Nuclei (%) [10]: 26%
- Population Healthy Nuclei (%) [10]: 61%
- Population Hoechst High Intensity Objects (%) [10]: 5%
- Population Membrane Permeable-Phenotype (%) [10]: 0%
- Population Mitochondria Different-Phenotype (%) [10]: 9%
- Population Mitotic Cells (%) [10]: 61%
- Population Normal (%) [10]: 94%
- Population Pyknosed Nuclei (%) [10]: 12%
- Population Tubulin-Different-Phenotype (%) [10]: 41%
- Total Cell Count [10]: 177
- Population Apoptotic (%) [11]: 61%
- Population Fragmented Nuclei (%) [11]: 22%
- Population Healthy Nuclei (%) [11]: 61%
- Population Hoechst High Intensity Objects (%) [11]: 6%
- Population Membrane Permeable-Phenotype (%) [11]: 1%
- Population Mitochondria Different-Phenotype (%) [11]: 2%
- Population Mitotic Cells (%) [11]: 38%
- Population Normal (%) [11]: 93%
- Population Pyknosed Nuclei (%) [11]: 15%
- Population Tubulin-Different-Phenotype (%) [11]: 21%
- Total Cell Count [11]: 145
- Population Apoptotic (%) [12]: 33%
- Population Fragmented Nuclei (%) [12]: 48%
- Population Healthy Nuclei (%) [12]: 44%
- Population Hoechst High Intensity Objects (%) [12]: 1%
- Population Membrane Permeable-Phenotype (%) [12]: 3%
- Population Mitochondria Different-Phenotype (%) [12]: 9%
- Population Mitotic Cells (%) [12]: 66%
- Population Normal (%) [12]: 98%
- Population Pyknosed Nuclei (%) [12]: 7%
- Population Tubulin-Different-Phenotype (%) [12]: 45%
- Total Cell Count [12]: 127
